Data: ChEMBL document CHEMBL4382240, “Discovery of novel 2,5-dihydroxyterephthalamide derivatives as multifunctional agents for the treatment of Alzheimer's disease” (Bioorg Med Chem, 2018)
Active and inactive are the calls of the source. The rule behind the calls is not given here.

Tests used:
Acetylcholinesterase = biological target: T1, Acetylcholinesterase (Rattus norvegicus, UniProt P37136); assay: Inhibition of rat cortex AChE using acetylthiocholine iodide as substrate after 15 mins by Ellman's method
T1 sequence (P37136 whole entry): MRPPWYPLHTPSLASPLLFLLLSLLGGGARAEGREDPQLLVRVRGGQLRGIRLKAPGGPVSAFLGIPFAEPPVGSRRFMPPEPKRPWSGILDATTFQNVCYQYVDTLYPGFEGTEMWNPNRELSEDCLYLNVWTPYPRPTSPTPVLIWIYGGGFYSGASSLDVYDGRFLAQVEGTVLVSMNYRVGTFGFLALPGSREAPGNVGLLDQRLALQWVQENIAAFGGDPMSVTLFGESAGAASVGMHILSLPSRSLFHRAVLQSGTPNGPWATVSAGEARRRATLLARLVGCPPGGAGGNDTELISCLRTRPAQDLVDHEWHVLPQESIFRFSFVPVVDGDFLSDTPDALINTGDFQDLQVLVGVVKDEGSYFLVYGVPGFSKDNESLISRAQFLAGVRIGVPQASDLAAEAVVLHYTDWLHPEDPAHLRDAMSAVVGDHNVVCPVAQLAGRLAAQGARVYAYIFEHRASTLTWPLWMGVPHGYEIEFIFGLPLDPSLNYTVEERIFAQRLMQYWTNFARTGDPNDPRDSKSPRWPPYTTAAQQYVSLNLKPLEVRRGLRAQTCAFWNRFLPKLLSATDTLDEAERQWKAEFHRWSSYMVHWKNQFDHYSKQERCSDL

Butyrylcholinesterase = Butyrylcholinesterase (Rattus norvegicus, UniProt Q9JKC1); assay: Inhibition of rat serum BuChE using butyrylthiocholine iodide as substrate after 15 mins by Ellman's method; format: ADME
Sequence of Butyrylcholinesterase (Q9JKC1 whole entry): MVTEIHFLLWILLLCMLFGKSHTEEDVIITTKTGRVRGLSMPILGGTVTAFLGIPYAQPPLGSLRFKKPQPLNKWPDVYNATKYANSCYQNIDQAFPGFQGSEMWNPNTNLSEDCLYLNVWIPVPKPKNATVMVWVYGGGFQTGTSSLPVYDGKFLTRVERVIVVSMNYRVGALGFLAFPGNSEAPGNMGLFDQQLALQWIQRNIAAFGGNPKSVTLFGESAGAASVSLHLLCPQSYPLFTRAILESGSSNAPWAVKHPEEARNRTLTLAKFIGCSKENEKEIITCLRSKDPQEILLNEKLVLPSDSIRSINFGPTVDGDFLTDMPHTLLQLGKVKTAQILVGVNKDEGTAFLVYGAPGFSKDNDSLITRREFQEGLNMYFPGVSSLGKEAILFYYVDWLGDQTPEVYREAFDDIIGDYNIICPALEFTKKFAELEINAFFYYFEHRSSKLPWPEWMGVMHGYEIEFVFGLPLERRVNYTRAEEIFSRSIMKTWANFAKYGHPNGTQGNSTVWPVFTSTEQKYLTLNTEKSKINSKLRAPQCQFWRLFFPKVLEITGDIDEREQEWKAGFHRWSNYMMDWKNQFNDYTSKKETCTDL

[1] = Metal chelating activity assessed as compound-Cu2+ complex formation at 37.5 uM after 30 mins by UV spectrometry method
How it was run: (§1)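 Compound and metal salt (CuCl2, ZnCl2, FeSO4 or AlCl3), each 37.5 µM final in methanol, incubated 30 min at room temperature. UV-vis spectra recorded from 200 to 600 nm and compared with the compound alone.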

[2] = Metal chelating activity assessed as compound-Fe2+ complex formation at 37.5 uM after 30 mins by UV spectrometry method; how it was run: as §1
[3] = Metal chelating activity assessed as mole fraction of compound required to show 1:2 stoichiometry for compound -Cu2+ complex at 37.5 uM after 30 mins by UV spectrometry method
How it was run: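 Molar-ratio titration in methanol: compound fixed at 37.5 µM final, CuCl2 varied from 3.75 to 150 µM final. Spectra corrected by subtracting CuCl2 and compound alone. Absorbance at 274 nm plotted against mole fraction; stoichiometry taken from where the straight lines intersect.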

[4] = Disaggregation of Cu2+ induced preformed fibrils of human amyloid beta (1 to 42) at 25 uM after 24 hrs by Thioflavin T based fluorometric assay relative to control
How it was run: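 Aβ1-42 (25 µM) with Cu2+ (25 µM) in HEPES buffer pre-aggregated 24 h at 37 °C. Compound (25 µM) then added for a further 24 h at 37 °C. Fibril content measured by ThT fluorescence (glycine-NaOH, pH 8.5). Triplicate; three independent experiments.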

[5] = Effect on TNFalpha release in […] cells up to 10 uM after 24 hrs by ELISA; format: ADME, cell-based
How it was run: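 BV-2 cells exposed to compound up to 10 µM with no added LPS. TNF-α in the medium measured by ELISA. Mean ± SD of three independent experiments.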

Homo sapiens = organism: Homo sapiens; assay: Anti-inflammatory activity in […] cells assessed as inhibition of LPS-stimulated TNFalpha release preincubated for 30 mins followed by LPS stimulation and measured after 24 hrs by ELISA; format: functional, cell-based
How it was run: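 Confluent BV-2 cells in DMEM preincubated 30 min with compound, tested over 0.5–10 µM, then stimulated with LPS (1.0 µg/mL) for 24 h. Released TNF-α measured by ELISA following kit instructions. Triplicate wells; mean ± SD of three independent experiments.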

## CCN(CCCCNC(=O)c1cc(O)c(C(=O)NCCCCN(CC)Cc2ccccc2OC)cc1O)Cc1ccccc1OC
Acetylcholinesterase
  IC50: 560 nM
Butyrylcholinesterase
  IC50: > 100 µM
[1]
  Activity: Active
[2]
  Activity: Active
[3]
  Activity: 1.9 molar ratio
[4]
  Activity: 77.2%
[5]
  Activity: Non-Toxic
Homo sapiens
  inhibition: Dose-dependent effect
